# Reference: ChEMBL document CHEMBL1152641, “Effect of potential amine prodrugs of selective neuronal nitric oxide synthase inhibitors on blood-brain barrier penetration” (Bioorg Med Chem, 2009)
# Legend:
# Brain [1] = assay: Drug level in mouse brain at […], ip; assay type: ADME, organism-based; conditions: in vivo, read-out: Drug uptake
# In short: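 Mice were dosed i.p. with compound diluted in PBS to 1 mM, at 100 μL per 10 g, and sampled 10 min later. Brains were PBS-perfused through the left ventricle, removed, flash-frozen, homogenized in 2% formic acid water/acetonitrile (2:1) with internal standard, then cleaned by cation-exchange SPE. Quantified by positive-ESI LC-MS/MS against triplicate standard curves; μg/g converted to μM assuming density 1 g/mL; SEM.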
# Mus musculus [2] = assay: Plasma concentration in mouse at 10 umol/kg, ip; assay type: ADME, organism-based; conditions: in vivo
# In short: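 Mice were given an i.p. injection of a 1 mM PBS solution (100 μL per 10 g) and sampled at 10 min. Heparinized blood was centrifuged and the plasma flash-frozen at −20 °C. Plasma plus internal standard was diluted in 2% acetic acid, cleaned by mixed-mode cation-exchange SPE, and quantified by positive-ESI LC-MS/MS (MRM) against triplicate standard curves; values as SEM.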
# [3] = Metabolic stability in rat liver microsomes assessed compound remaining after 40 mins by HPLC in presence of NADPH; assay type: ADME, Microsome; conditions: read-out: Stability
# In short: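 Compound (10 μL of 300 μM stock) in PBS with NADPH regeneration solutions A/B was equilibrated at 37 °C. Rat liver microsomes were added and samples incubated for 0, 10, 20 or 40 min. Reactions were quenched with acetonitrile, chilled to 0 °C, centrifuged, dried and reconstituted in 2% formic acid. HPLC peak areas were normalized to t = 0; minaprine served as activity control.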
# [4] = Ratio of drug level from brain to blood in mouse at 10 umol/kg, ip; assay type: ADME, tissue-based
# Brain [5] = assay: Metabolic stability in mouse brain homogenate assessed degradation by HPLC in presence of NADPH; assay type: ADME, tissue-based
# In short: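 Three fresh mouse brains were each homogenized in PBS (pH 7.4) with NADPH regeneration buffers A and B, then pooled. Compound was added from a 200 μM stock and incubated at 37 °C for 0, 10, 20 and 40 min. Samples were heat-stopped at 95 °C for 1 min. HPLC UV read-out was at 310 or 260 nm depending on the compound. Peak-area ratio to internal standard was normalized to t = 0.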
# Plasma [6] = assay: Metabolic stability in mouse plasma after 40 mins by HPLC in presence of NADPH
# Liver microsomes = assay: Metabolic stability in rat liver microsomes assessed degradation by HPLC in presence of NADPH; assay type: ADME, Microsome
# In short: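 Rat liver microsomes were added to PBS containing NADPH regeneration buffers A and B and compound (from a 300 μM stock), pre-equilibrated at 37 °C. Incubation was at 37 °C for 0, 10, 20 and 40 min. Samples were quenched with acetonitrile, chilled, centrifuged, dried and reconstituted in 2% formic acid for HPLC. Peak area was normalized to t = 0. Minaprine was run in parallel as a P450 activity control.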
# Plasma [7] = assay: Metabolic stability in mouse plasma assessed as half life in presence of NADPH; assay type: ADME, cell-free
# In short: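 Fresh heparinized mouse plasma was supplemented with NADPH regenerating system (solutions A and B), and compound was added from a 200 μM stock. Incubation was at 37 °C, with samples taken at 0, 10, 20 and 40 min. Samples were quenched with acetonitrile plus internal standard, centrifuged, dried and run on HPLC. Compound/internal-standard ratio was normalized to the t = 0 ratio.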
# Mus musculus [8] = assay: Toxicity in mouse at 3.7 mg/kg, ip; assay type: organism-based; set-up: dose 3.7 mg/kg, route intraperitoneal; conditions: in vivo
Structure (SMILES),concentration (Brain [1]) [µM],concentration (Mus musculus [2]) [µM],remaining at 40 min [3] [%],Kp [4],also measured
COC(=O)N(CCO[C@H]1CNC[C@H]1Cc1cc(C)cc(N)n1)CCc1cccc(F)c1 (racemic),0.018,1.21,> 80,0.015,–
Cc1cc(N)nc(C[C@@H]2CNC[C@@H]2OCCN=[N+]=[N-])c1 (racemic),–,–,–,–,Stability (Brain [5]): Stable; Stability (Plasma [6]): Stable
"CC(OC(=O)N[C@@H](CCCNC(=N)N[N+](=O)[O-])CNc1ccccc1)OC(=O)C(C)(C)C (single isomer, unassigned; diastereomer 2)",–,–,–,–,Stability (Brain [5]): Unstable; Stability (Liver microsomes): Unstable; t1/2 (Plasma [7]): 30 min
CC(=O)N(CCO[C@H]1CNC[C@H]1Cc1cc(C)cc(N)n1)CCc1cccc(F)c1 (racemic),0.039,4.6,> 80,0.008,–
Cc1cc(N)nc(C[C@@H]2CNC[C@@H]2OCCNCCc2cccc(F)c2)c1 (racemic),0.073,1.6,–,0.046,Activity (Mus musculus [8]): Non-toxic
Cc1cc(N)nc(C[C@@H]2CNC[C@@H]2NCCNCCc2cccc(F)c2)c1,0.039,1.6,–,0.024,–
Cc1cc(N)nc(C[C@@H]2CNC[C@@H]2OCCN(CCc2cccc(F)c2)C(=O)OCc2ccccc2)c1 (racemic),0.009,0.49,> 60,0.018,–
"CC(OC(=O)N[C@@H](CCCNC(=N)N[N+](=O)[O-])CNc1ccccc1)OC(=O)C(C)(C)C (single isomer, unassigned; diastereomer 1)",–,–,–,–,t1/2 (Plasma [7]): 10 min
CC(OC(=O)N[C@@H](CCCNC(=N)N[N+](=O)[O-])CNc1ccccc1)OC(=O)C(C)(C)C (stereo partly specified),–,–,–,–,Stability (Plasma [6]): Unstable
